Measurements from article PMC3772642 (Nature, 2009).
No end group written: not given here. *: point of attachment. Dansyl = CN(C)c1cccc2c(S(=O)(=O)*)cccc12; Me3 = trimethyl-lysine, K(Me3)

What was measured:
[1] = biological target: ΔEed (Homo sapiens, UniProt O75530, M370T); assay: crystal structure of ΔEed with ligand; format: binding; details: crystallisation additive 0.6–0.7 M NDSB-195, 4.0–4.1 M formate
Method in brief: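 ΔEed carrying Met-370Thr was purified by size exclusion (50 mM Tris-HCl pH 8.7, 150 mM NaCl, 3 mM TCEP) and held at 1.5 mg/ml with peptide at 7-fold molar excess, 15 mM TCEP. Hanging-drop vapour diffusion was run at 18 °C, mixing equal volumes with 3.7–3.9 M formate. Apo ΔEed (2.5 mg/ml) used 4.0–4.1 M formate with 0.6–0.7 M NDSB-195.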

[2] = system: chromatin reconstituted with histones containing the different levels of H3K36 methylation; assay: pull-down, H3K36 methylated chromatin; format: binding; details: NiNta pull-down, Fig. S8
Method in brief: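 Chromatin arrays were built from recombinant histones carrying single chemically installed methyl-lysine analogs, assembled into octamers, formed by salt dialysis and cleared of free histone on an agarose column. 2 ug chromatin was incubated with 2 ug full-length His-tagged Eed in 50mM Tris pH8.0, 50mM NaCl, 1 mM EDTA, 0.1% NP40 for 2 hours at 4°C with NiNta beads. Beads were washed extensively, eluted in SDS loading buffer and analysed by western blot.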

[3] = system: chromatin trimethylated on H3K9; assay: pull-down, chromatin trimethylated on H3K9; format: binding; details: 2 ug chromatin, 2 ug protein or complex, 2 hours at 4 C, western blot
Method in brief: (§1)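 Recombinant histones were made in E. coli, assembled into octamers and formed into chromatin by salt dialysis, then purified on an agarose column. Chromatin (2 ug) was incubated with 2 ug Sf9-reconstituted PRC2-Ezh2 in 50 mM Tris pH 8.0, 50 mM NaCl, 1 mM EDTA, 0.1% NP40 with M2 beads for 2 h at 4 °C. Beads were washed, eluted in SDS loading buffer and analysed by western blot against a beads-only control.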

[4] = system: nucleosomes; assay: pull-down, nucleosomes; format: binding; details: methylated or unmodified nucleosomes, not separated
Method in brief: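 Reconstituted chromatin arrays (salt dialysis, agarose-column purified to remove free histone) at 2 ug were incubated with 2 ug protein or complex in 50mM Tris pH8.0, 50mM NaCl, 1 mM EDTA, 0.1% NP40 for 2 hours at 4°C. Capture was on NiNta beads for Eed or M2 beads for PRC2. After extensive washing, beads were eluted in SDS loading buffer and analysed by western blot.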

[5] = system: unmodified chromatin; assay: pull-down, unmodified chromatin; format: binding; details: M2-Beads pull-down, 2 hours at 4 C, western blot
Method in brief: as §1

[6] = biological target: truncated version of Eed (residues 77 to 441), ΔEed (UniProt O75530); assay: other fluorescence titration
[7] = biological target: truncated version of Eed (residues 77 to 441), ΔEed (UniProt O75530 78-441, Met-370Thr); assay: other fluorescence titration

Molecule: CC[N+](C)(C)CCCS(=O)(=O)[O-] [NDSB-195]
- electron density in central pocket of ΔEed [1]: able to build into the extra electron density

Molecule: Eed: full-length His-tagged Eed protein
- interaction with H3K36 methylated chromatin [2]: not able to interact
- interaction with chromatin trimethylated on H3K9 [3]: did bind

Molecule: PRC2 Eed (Phe-97Ala): mutant PRC2 complex containing Eed (Phe-97Ala)
- interaction with nucleosomes [4]: does not show binding to chromatin

Molecule: PRC2 Eed (Tyr-365Ala): mutant PRC2 complex containing Eed (Tyr-365Ala)
- interaction with nucleosomes [4]: does not show binding to chromatin

Molecule: PRC2: PRC2 complex purified from insect cells co-infected with baculovirus expressing each of the subunits
- interaction with chromatin trimethylated on H3K9 [3]: bound significantly tighter
- interaction with unmodified chromatin [5]: displayed some binding

Molecule: R26A of H3K27me3 peptide
- fold reduction of binding against the H3K27me3 peptide [6]: 1.5 fold

Molecule: ΔEed: truncated version of Eed (residues 77 to 441)
- interaction with nucleosomes [4]: failed to interact with nucleosomes

Molecule: KKKARK(Me3)SAGAAK(Dansyl) (not fully specified; printed as KKKARK(Me3)SAGAAK-dansyl) [dansyl labelled peptide KKKARK(Me3)SAGAAK-dansyl]
- binding result [7]: binds
